The subject of experiment [1] is Popillia japonica. Description: Insecticidal activity against Popillia japonica at 552 g/kg SC assessed as moribund behaviour measured after 24 to 56 days by irrigation injection method. Type of experiment: functional, organism-based.
For experiment [2], the system named is Popillia japonica. Nature of the experiment: Insecticidal activity against Popillia japonica assessed as reduction in leaf damage measured up to 63 days post treatment by laboratory bioassay. The format is functional, organism-based. An outline of the steps: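 Leaves were taken from vines treated by irrigation injection (6 June and 6 July 2007). Four uninjured leaves per treatment plot were offered to Japanese beetles in the laboratory. Leaf area removed (cm²) was measured weekly, from 4 days before the second injection to […] after it.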

The test system of experiment [3] is Popillia japonica. Description: Insecticidal activity against Popillia japonica at 552 g/kg SC measured after 24 days by irrigation injection method. Type of experiment: functional, organism-based. In short, it runs like this: (§1)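 Insecticide was injected into the drip irrigation on 6 June and 6 July 2007, in seven-vine rows. Japanese beetles were counted on vines in the field at intervals after treatment. Total beetles per row were log(x+1) transformed and analysed by ANOVA with […] post hoc tests.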

The subject of experiment [4] is Popillia japonica. Nature of the experiment: Insecticidal activity against Popillia japonica at 552 g/kg SC assessed as moribund behaviour measured after 10 to 19 days by irrigation injection method. Type of experiment: functional, organism-based.
Experiment [5] relates to Paralobesia. Nature of the experiment: Insecticidal activity against Paralobesia viteana infested grapevine assessed as reduction in clusters infested with moth by early-season irrigation injection method (reference value: 34.3 +/- 4.4 %). The format is functional. Set-up: scale not given: the % may be the effect or the level left.
The test system of experiment [6] is Popillia japonica. Description: Insecticidal activity against Popillia japonica at 552 g/kg SC assessed as reduction in leaf damage measured after 35 days by irrigation injection method (reference value: 50.97 +/- 7.2 %). The format is functional. More on the design: scale not given: the % may be the effect or the level left.
Experiment [7] deals with Popillia japonica. Nature of the experiment: Insecticidal activity against Popillia japonica at 552 g/kg SC measured after 1 to 24 days by irrigation injection method. The format is functional, organism-based. An outline of the steps: as §1
Experiment [8] has as its system Paralobesia. Description: Insecticidal activity against Paralobesia viteana infested grapevine assessed as reduction in clusters infested with moth by mid-season irrigation injection method (reference value: 11 +/- 1.9 %). Type of experiment: functional. Set-up: scale not given: the % may be the effect or the level left.
For experiment [9], the system named is Popillia japonica. Nature of the experiment: Insecticidal activity against Popillia japonica at 552 g/kg SC assessed as moribund behaviour measured after 3 days by irrigation injection method. Type of experiment: functional, organism-based.
Experiment [10] has as its system Popillia japonica. Nature of the experiment: Insecticidal activity against Popillia japonica at 552 g/kg SC measured after 14 days by irrigation injection method. The format is functional, organism-based. In short, it runs like this: as §1
For experiment [11], the system named is Popillia japonica. Nature of the experiment: Insecticidal activity against Popillia japonica at 500 g/kg WG assessed as moribund behaviour measured after 3 days by irrigation injection method. The format is functional, organism-based.
Experiment [12] deals with Popillia japonica. Description: Insecticidal activity against Popillia japonica at 500 g/kg WG assessed as moribund behaviour measured after 24 to 56 days by irrigation injection method. Type of experiment: functional, organism-based.
Experiment [13] relates to Popillia japonica. Description: Insecticidal activity against Popillia japonica at 500 g/kg WG assessed as reduction in leaf damage measured after 35 days by irrigation injection method (reference value: 50.97 +/- 7.2 %). More on the design: scale not given: the % may be the effect or the level left. Type of experiment: functional.
For experiment [14], the system named is Popillia japonica. Description: Insecticidal activity against Popillia japonica at 500 g/kg WG assessed as moribund behaviour measured after 10 to 19 days by irrigation injection method. The format is functional, organism-based.
Experiment [15] has as its system Popillia japonica. Nature of the experiment: Insecticidal activity against Popillia japonica at 240 g/kg SC assessed as moribund behaviour measured after 10 to 19 days by irrigation injection method. Type of experiment: functional, organism-based.
Experiment [16] has as its system Popillia japonica. Nature of the experiment: Insecticidal activity against Popillia japonica at 240 g/kg SC assessed as moribund behaviour measured after 3 days by irrigation injection method. The format is functional, organism-based.
Experiment [17] deals with Popillia japonica. Nature of the experiment: Insecticidal activity against Popillia japonica at 240 g/kg SC assessed as moribund behaviour measured after 24 to 56 days by irrigation injection method. The format is functional, organism-based.
Experiment [18] relates to Popillia japonica. Nature of the experiment: Insecticidal activity against Popillia japonica at 240 g/kg SC assessed as reduction in leaf damage measured after 35 days by irrigation injection method (reference value: 50.97 +/- 7.2 %). The format is functional. Set-up: scale not given: the % may be the effect or the level left.
The subject of experiment [19] is Popillia japonica. Description: Insecticidal activity against Popillia japonica at 240 g/kg SC measured after 1 to 24 days by irrigation injection method. Type of experiment: functional, organism-based. An outline of the steps: as §1

SMILES strings stand for the structures. Activity calls are given as the source filed them. No cut-off for these calls is given here.

In the case of `O=[N+]([O-])/N=C1\NCCN1Cc1ccc(Cl)nc1` [IMIDACLOPRID], the outcome in experiment [1], in [2], in [3], in experiment [4], in experiment [7] and in experiment [9] was Active. Moreover, the outcome in experiment [10] was Active. In addition, the Activity amounted to 11.8% in experiment [5], 4.43% in experiment [6] and 1% in experiment [8].
Consider `CN/C(=N\[N+](=O)[O-])NCc1cnc(Cl)s1` [CLOTHIANIDINE], for which the outcome in [2], in experiment [11], in experiment [12] and in experiment [14] was inactive. The Activity in experiment [5] turned out to be 31.7%; in experiment [13], 48.3%; in experiment [8] it was 6%.
On to `CN1COCN(Cc2cnc(Cl)s2)/C1=N\[N+](=O)[O-]` [THIAMETHOXAM], for which the outcome in experiment [2] was Active. In addition, the outcome in [15], in experiment [16], in experiment [17] and in experiment [19] was inactive. In addition, the Activity stood at 25.3% in [5], 27.67% in experiment [18] and 7% in [8].

Values taken from ChEMBL document CHEMBL3046168, “Soil application of neonicotinoid insecticides for control of insect pests in wine grape vineyards” (2012).
